From ChEMBL document CHEMBL4689842, “EUbOPEN Chemogenomics Library wave 1” (2021)
Where “and” joins values, the source holds several entries; their conditions need not be identical. Identical values can stand only once.

Tests used:
Type in all cases: toxicity, cell-based
Fibroblast [1] = experiment: Incucyte cell viability with human fibroblast; settings: 10 µM, compound concentration 10 uM; further: filed as whole numbers so only -1 and 0 and 1 occur
HEK-293T [2] = experiment: Incucyte cell viability with HEK293T; settings: human, 10 µM, compound concentration 10 uM; further: filed as whole numbers so only -1 and 0 and 1 occur
Fibroblast [3] = experiment: Multiplex assay against human fibroblast; settings: 1 µM, compound concentration 1 uM
Outline: (§1)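 Compound was added to live cells that had been stained at seeding with Hoechst33342, BioTracker Green Microtubule Cytoskeleton Dye, MitoTracker Red and Annexin V Alexa Fluor 680, and imaging followed on a CQ1 microscope at 37°C and 5% CO2. CellPathfinder machine-learning gating divided cells into Hoechst high-intensity objects or normal cells, normal cells into healthy, pyknosed or fragmented nuclei, and pyknosed cells into mitotic or apoptotic. Tubulin, mitochondrial-mass and membrane-permeability phenotypes are per cents of healthy-nucleus cells.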

HEK-293T [4] = experiment: Multiplex assay against HEK293T; settings: human, 1 µM, compound concentration 1 uM; outline: as §1;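 on Population Tubulin-Different-Phenotype (%): share of the cells with healthy nuclei that show this phenotype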
U2OS [5] = experiment: Incucyte cell viability with U2OS; settings: human, 10 µM, compound concentration 10 uM; further: filed as whole numbers so only -1 and 0 and 1 occur
U2OS [6] = experiment: Multiplex assay against U2OS; settings: human, 1 µM, compound concentration 1 uM; outline: as §1
[7] = 0 h, replicate number 1, timepoint 0 hours
[8] = 6 h, replicate number 1, timepoint 6 hours
[9] = 12 h, replicate number 1, timepoint 12 hours
[10] = 18 h, replicate number 1, timepoint 18 hours
[11] = 24 h, replicate number 1, timepoint 24 hours
[12] = 0 h, replicate number 2, timepoint 0 hours

CNC(=O)Nc1ccc2c(c1)CC[C@@]21OC(=O)N(CC(=O)N(Cc2ccc(F)cc2)[C@@H](C)C(F)(F)F)C1=O [A-485]
Growth Rate (Fibroblast [1]; [7]): 0
Growth Rate (Fibroblast [1]; [8]): 0
Growth Rate (Fibroblast [1]; [9]): 0
Growth Rate (Fibroblast [1]; 12 h, replicate number 2, timepoint 12 hours): 1
Growth Rate (Fibroblast [1]; [10]): 0
Growth Rate (Fibroblast [1]; [11]): 1
Growth Rate (Fibroblast [1]; 24 h, replicate number 2, timepoint 24 hours): 0
Growth Rate (HEK-293T [2]; [7]): 0
Growth Rate (HEK-293T [2]; [12]): 1
Growth Rate (HEK-293T [2]; [8]): 0
Growth Rate (HEK-293T [2]; [9]): 0
Growth Rate (HEK-293T [2]; [10]): 0
Growth Rate (HEK-293T [2]; [11]): 0
Population Apoptotic (%) (Fibroblast [3]; 12 h, replicate 1): 50% and 76%
Population Fragmented Nuclei (%) (Fibroblast [3]; 12 h, replicate 1): 17% and 24%
Population Healthy Nuclei (%) (Fibroblast [3]; 12 h, replicate 1): 59% and 61%
Population Hoechst High Intensity Objects (%) (Fibroblast [3]; 12 h, replicate 1): 8% and 9%
Population Mitotic Cells (%) (Fibroblast [3]; 12 h, replicate 1): 50% and 23%
Population Normal (%) (Fibroblast [3]; 12 h, replicate 1): 91% and 90%
Population Pyknosed Nuclei (%) (Fibroblast [3]; 12 h, replicate 1): 23% and 13%
Total Cell Count (Fibroblast [3]; 12 h, replicate 1): 243 and 214
Population Fragmented Nuclei (%) (Fibroblast [3]; 12 h, replicate 2): 53% and 66%
Population Healthy Nuclei (%) (Fibroblast [3]; 12 h, replicate 2): 39% and 24%
Population Hoechst High Intensity Objects (%) (Fibroblast [3]; 12 h, replicate 2): 37% and 49%
Population Membrane Permeable-Phenotype (%) (Fibroblast [3]; 12 h, replicate 2): 11% and 33%
Population Mitochondria Different-Phenotype (%) (Fibroblast [3]; 12 h, replicate 2): 17% and 25%
Population Normal (%) (Fibroblast [3]; 12 h, replicate 2): 62% and 50%
Population Pyknosed Nuclei (%) (Fibroblast [3]; 12 h, replicate 2): 6% and 10%
Population Tubulin-Different-Phenotype (%) (Fibroblast [3]; 12 h, replicate 2): 23% and 66%
Total Cell Count (Fibroblast [3]; 12 h, replicate 2): 69 and 99
Population Apoptotic (%) (Fibroblast [3]; 24 h, replicate 1): 73% and 48%
Population Fragmented Nuclei (%) (Fibroblast [3]; 24 h, replicate 1): 17% and 22%
Population Healthy Nuclei (%) (Fibroblast [3]; 24 h, replicate 1): 64% and 59%
Population Hoechst High Intensity Objects (%) (Fibroblast [3]; 24 h, replicate 1): 9% and 11%
Population Membrane Permeable-Phenotype (%) (Fibroblast [3]; 24 h, replicate 1): 17% and 11%
Population Mitotic Cells (%) (Fibroblast [3]; 24 h, replicate 1): 26% and 51%
Population Normal (%) (Fibroblast [3]; 24 h, replicate 1): 90% and 88%
Population Pyknosed Nuclei (%) (Fibroblast [3]; 24 h, replicate 1): 17%
Population Tubulin-Different-Phenotype (%) (Fibroblast [3]; 24 h, replicate 1): 9%
Total Cell Count (Fibroblast [3]; 24 h, replicate 1): 251 and 207
Population Apoptotic (%) (Fibroblast [3]; 24 h, replicate 2): 50%
Population Fragmented Nuclei (%) (Fibroblast [3]; 24 h, replicate 2): 51% and 62%
Population Healthy Nuclei (%) (Fibroblast [3]; 24 h, replicate 2): 37% and 29%
Population Hoechst High Intensity Objects (%) (Fibroblast [3]; 24 h, replicate 2): 39% and 51%
Population Mitochondria Different-Phenotype (%) (Fibroblast [3]; 24 h, replicate 2): 0% and 21%
Population Mitotic Cells (%) (Fibroblast [3]; 24 h, replicate 2): 50%
Population Normal (%) (Fibroblast [3]; 24 h, replicate 2): 60% and 48%
Population Pyknosed Nuclei (%) (Fibroblast [3]; 24 h, replicate 2): 10% and 8%
Population Tubulin-Different-Phenotype (%) (Fibroblast [3]; 24 h, replicate 2): 21% and 42%
Total Cell Count (Fibroblast [3]; 24 h, replicate 2): 61 and 99
Population Apoptotic (%) (HEK-293T [4]; 12 h, replicate 1): 15% and 30%
Population Fragmented Nuclei (%) (HEK-293T [4]; 12 h, replicate 1): 18% and 22%
Population Healthy Nuclei (%) (HEK-293T [4]; 12 h, replicate 1): 55% and 56%
Population Hoechst High Intensity Objects (%) (HEK-293T [4]; 12 h, replicate 1): 16% and 23%
Population Mitochondria Different-Phenotype (%) (HEK-293T [4]; 12 h, replicate 1): 8% and 7%
Population Mitotic Cells (%) (HEK-293T [4]; 12 h, replicate 1): 84% and 69%
Population Normal (%) (HEK-293T [4]; 12 h, replicate 1): 83% and 76%
Population Pyknosed Nuclei (%) (HEK-293T [4]; 12 h, replicate 1): 26% and 20%
Total Cell Count (HEK-293T [4]; 12 h, replicate 1): 630 and 586
Population Apoptotic (%) (HEK-293T [4]; 12 h, replicate 2): 6% and 12%
Population Fragmented Nuclei (%) (HEK-293T [4]; 12 h, replicate 2): 5% and 8%
Population Healthy Nuclei (%) (HEK-293T [4]; 12 h, replicate 2): 85% and 87%
Population Hoechst High Intensity Objects (%) (HEK-293T [4]; 12 h, replicate 2): 2%
Population Mitochondria Different-Phenotype (%) (HEK-293T [4]; 12 h, replicate 2): 20% and 9%
Population Mitotic Cells (%) (HEK-293T [4]; 12 h, replicate 2): 93% and 87%
Population Normal (%) (HEK-293T [4]; 12 h, replicate 2): 97%
Population Pyknosed Nuclei (%) (HEK-293T [4]; 12 h, replicate 2): 8% and 4%
Total Cell Count (HEK-293T [4]; 12 h, replicate 2): 1495 and 1775
Population Apoptotic (%) (HEK-293T [4]; 24 h, replicate 1): 21% and 25%
Population Fragmented Nuclei (%) (HEK-293T [4]; 24 h, replicate 1): 18%
Population Healthy Nuclei (%) (HEK-293T [4]; 24 h, replicate 1): 62% and 73%
Population Hoechst High Intensity Objects (%) (HEK-293T [4]; 24 h, replicate 1): 11% and 16%
Population Membrane Permeable-Phenotype (%) (HEK-293T [4]; 24 h, replicate 1): 14% and 9%
Population Mitochondria Different-Phenotype (%) (HEK-293T [4]; 24 h, replicate 1): 15% and 6%
Population Mitotic Cells (%) (HEK-293T [4]; 24 h, replicate 1): 78% and 74%
Population Normal (%) (HEK-293T [4]; 24 h, replicate 1): 88% and 83%
Population Pyknosed Nuclei (%) (HEK-293T [4]; 24 h, replicate 1): 18% and 8%
Population Tubulin-Different-Phenotype (%) (HEK-293T [4]; 24 h, replicate 1): 74%
Total Cell Count (HEK-293T [4]; 24 h, replicate 1): 539 and 610
Population Apoptotic (%) (HEK-293T [4]; 24 h, replicate 2): 10% and 4%
Population Fragmented Nuclei (%) (HEK-293T [4]; 24 h, replicate 2): 14% and 24%
Population Healthy Nuclei (%) (HEK-293T [4]; 24 h, replicate 2): 81% and 72%
Population Hoechst High Intensity Objects (%) (HEK-293T [4]; 24 h, replicate 2): 5% and 3%
Population Membrane Permeable-Phenotype (%) (HEK-293T [4]; 24 h, replicate 2): 16% and 10%
Population Mitotic Cells (%) (HEK-293T [4]; 24 h, replicate 2): 89% and 95%
Population Normal (%) (HEK-293T [4]; 24 h, replicate 2): 94% and 96%
Population Pyknosed Nuclei (%) (HEK-293T [4]; 24 h, replicate 2): 4% and 2%
Total Cell Count (HEK-293T [4]; 24 h, replicate 2): 1741 and 2832
Growth Rate (U2OS [5]; [7]): 1
Growth Rate (U2OS [5]; [12]): 0
Growth Rate (U2OS [5]; [8]): 0
Growth Rate (U2OS [5]; [9]): 1
Growth Rate (U2OS [5]; [10]): 1
Growth Rate (U2OS [5]; [11]): 1
Population Apoptotic (%) (U2OS [6]; 12 h, replicate 1): 30% and 62%
Population Fragmented Nuclei (%) (U2OS [6]; 12 h, replicate 1): 2% and 8%
Population Healthy Nuclei (%) (U2OS [6]; 12 h, replicate 1): 91% and 85%
Population Hoechst High Intensity Objects (%) (U2OS [6]; 12 h, replicate 1): 4%
Population Mitochondria Different-Phenotype (%) (U2OS [6]; 12 h, replicate 1): 14% and 16%
Population Mitotic Cells (%) (U2OS [6]; 12 h, replicate 1): 70% and 37%
Population Normal (%) (U2OS [6]; 12 h, replicate 1): 95%
Population Pyknosed Nuclei (%) (U2OS [6]; 12 h, replicate 1): 5% and 6%
Population Tubulin-Different-Phenotype (%) (U2OS [6]; 12 h, replicate 1): 58% and 20%
Total Cell Count (U2OS [6]; 12 h, replicate 1): 185 and 139
Population Apoptotic (%) (U2OS [6]; 12 h, replicate 2): 20% and 0%
Population Fragmented Nuclei (%) (U2OS [6]; 12 h, replicate 2): 10% and 7%
Population Healthy Nuclei (%) (U2OS [6]; 12 h, replicate 2): 76% and 88%
Population Hoechst High Intensity Objects (%) (U2OS [6]; 12 h, replicate 2): 6% and 8%
Population Mitochondria Different-Phenotype (%) (U2OS [6]; 12 h, replicate 2): 23% and 22%
Population Mitotic Cells (%) (U2OS [6]; 12 h, replicate 2): 80% and 100%
Population Normal (%) (U2OS [6]; 12 h, replicate 2): 93% and 91%
Population Pyknosed Nuclei (%) (U2OS [6]; 12 h, replicate 2): 12% and 4%
Total Cell Count (U2OS [6]; 12 h, replicate 2): 82 and 103
Population Fragmented Nuclei (%) (U2OS [6]; 24 h, replicate 1): 5% and 4%
Population Healthy Nuclei (%) (U2OS [6]; 24 h, replicate 1): 88% and 90%
Population Hoechst High Intensity Objects (%) (U2OS [6]; 24 h, replicate 1): 0% and 2%
Population Membrane Permeable-Phenotype (%) (U2OS [6]; 24 h, replicate 1): 24% and 13%
Population Mitochondria Different-Phenotype (%) (U2OS [6]; 24 h, replicate 1): 10% and 11%
Population Mitotic Cells (%) (U2OS [6]; 24 h, replicate 1): 93% and 66%
Population Normal (%) (U2OS [6]; 24 h, replicate 1): 99% and 97%
Population Pyknosed Nuclei (%) (U2OS [6]; 24 h, replicate 1): 6% and 4%
Population Tubulin-Different-Phenotype (%) (U2OS [6]; 24 h, replicate 1): 22% and 28%
Total Cell Count (U2OS [6]; 24 h, replicate 1): 230 and 188
Population Apoptotic (%) (U2OS [6]; 24 h, replicate 2): 35% and 66%
Population Fragmented Nuclei (%) (U2OS [6]; 24 h, replicate 2): 9% and 3%
Population Healthy Nuclei (%) (U2OS [6]; 24 h, replicate 2): 77% and 94%
Population Hoechst High Intensity Objects (%) (U2OS [6]; 24 h, replicate 2): 6% and 11%
Population Membrane Permeable-Phenotype (%) (U2OS [6]; 24 h, replicate 2): 14% and 11%
Population Mitochondria Different-Phenotype (%) (U2OS [6]; 24 h, replicate 2): 19% and 18%
Population Mitotic Cells (%) (U2OS [6]; 24 h, replicate 2): 64% and 33%
Population Normal (%) (U2OS [6]; 24 h, replicate 2): 93% and 88%
Population Tubulin-Different-Phenotype (%) (U2OS [6]; 24 h, replicate 2): 13% and 11%
Total Cell Count (U2OS [6]; 24 h, replicate 2): 114 and 147
